Laboratory results as given in ChEMBL document CHEMBL1122702, “Radiohalogen-labeled imaging agents. 3. Compounds for measurement of brain blood flow by emission tomography” (J Med Chem, 1984).

Organism: Rattus norvegicus
Assay: Ratio of distribution of the [131I]-labeled compound at 5 min in rat lung over uptake in blood
Format: ADME, organism-based
Conditions: other tissue
How it was run: (§1)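 Male Sprague-Dawley rats (200–300 g, fed ad libitum), ether-anesthetized, got a tail-vein bolus of 0.2 mL saline containing 10–20 μCi 131I compound and were decapitated at the stated time. Organs were weighed and gamma-counted against a serially diluted external standard. Organ/blood ratio was calculated from % dose per gram of organ. Animal numbers per time point were 1–4.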

`COc1cc(CC(C)N(C)Cc2ccccc2)c(OC)cc1I` (stereo not given) was tested. Which Ratio did it give?
Its Ratio is 6.3.

Organism: Rattus norvegicus
Assay: Ratio of distribution of the [131I]-labeled compound at 30 min in rat brain over uptake in blood
Format: ADME, organism-based
Conditions: 0.5 h
How it was run: as §1

With `COc1cc(CC(C)N(C)Cc2ccccc2)c(OC)cc1I` (stereo not given) as the compound, how does the Ratio read?
The Ratio was 0.09.

Organism: Rattus norvegicus
Assay: Ratio of distribution of the [131I]-labeled compound at 30 min in rat heart over uptake in blood
Format: ADME, organism-based
Conditions: other tissue, 0.5 h
How it was run: as §1

`COc1cc(CC(C)N(C)Cc2ccccc2)c(OC)cc1I` (stereo not given) was tested. Which Ratio did it give?
Its Ratio is 2.1.

Organism: Rattus norvegicus
Assay: The distribution of the 131 I-labeled compound at 30 min was evaluated in rat lung as Percent of injected dose per gram in the organ
Format: ADME, organism-based
Conditions: in vivo, 0.5 h
How it was run: (§2)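 Male Sprague-Dawley rats (200–300 g, free access to food and water), lightly ether-anesthetized and restrained, received a 0.2 mL saline tail-vein bolus of 10–20 μCi 131I-labeled compound. They were decapitated at the stated time, and organs were excised, weighed and gamma-counted. Percent injected dose was determined against a calibrated external standard made by serial dilution of the injectate. n = 1–4 rats.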

For `COc1cc(CC(C)N(C)Cc2ccccc2)c(OC)cc1I` (stereo not given), which Dose is on record?
The Dose was 0.7%.

Organism: Rattus norvegicus
Assay: The distribution of the 131 I-labeled compound at 30 min was evaluated in rat kidney as Percent of injected dose per gram in the organ
Format: ADME, organism-based
Conditions: in vivo, 0.5 h
How it was run: as §2

How did the Dose turn out when `COc1cc(CC(C)N(C)Cc2ccccc2)c(OC)cc1I` (stereo not given) was run?
Its Dose is 0.52%.

Organism: Rattus norvegicus
Assay: The distribution of the 131 I-labeled compound at 5 min was evaluated in rat liver as Percent of injected dose in the total organ
Format: ADME, organism-based
Conditions: in vivo
How it was run: as §2

How did the Dose turn out when `COc1cc(CC(C)N(C)Cc2ccccc2)c(OC)cc1I` (stereo not given) was run?
The Dose was 12%.

Organism: Rattus norvegicus
Assay: The distribution of the 131 I-labeled compound at 30 min was evaluated in rat liver as Percent of injected dose in the total organ
Format: ADME, organism-based
Conditions: in vivo, 0.5 h
How it was run: as §2

For `COc1cc(CC(C)N(C)Cc2ccccc2)c(OC)cc1I` (stereo not given), which Dose is on record?
Its Dose is 7.6%.

Organism: Rattus norvegicus
Assay: Ratio of distribution of the [131I]-labeled compound at 30 min in rat kidney over uptake in blood
Format: ADME, organism-based
Conditions: other tissue, 0.5 h
How it was run: as §1

Which Ratio does the source give for `COc1cc(CC(C)N(C)Cc2ccccc2)c(OC)cc1I` (stereo not given) here?
The Ratio was 5.8.

Organism: Rattus norvegicus
Assay: Ratio of distribution of the [131I]-labeled compound at 5 min in rat kidney over uptake in blood
Format: ADME, organism-based
Conditions: other tissue
How it was run: as §1

With `COc1cc(CC(C)N(C)Cc2ccccc2)c(OC)cc1I` (stereo not given) as the compound, how does the Ratio read?
The Ratio was 5.3.

Organism: Rattus norvegicus
Assay: The distribution of the 131 I-labeled compound at 5 min was evaluated in rat heart as Percent of injected dose per gram in the organ
Format: ADME, organism-based
Conditions: in vivo
How it was run: as §2

With `COc1cc(CC(C)N(C)Cc2ccccc2)c(OC)cc1I` (stereo not given) as the compound, how does the Dose read?
The Dose was 1.1%.

Organism: Rattus norvegicus
Assay: Ratio of distribution of the [131I]-labeled compound at 5 min in rat liver over uptake in blood
Format: ADME, organism-based
Conditions: other tissue
How it was run: as §1

With `COc1cc(CC(C)N(C)Cc2ccccc2)c(OC)cc1I` (stereo not given) as the compound, how does the Ratio read?
Its Ratio is 6.7.

Organism: Rattus norvegicus
Assay: The distribution of the 131 I-labeled compound at 30 min was evaluated in rat kidney as Percent of injected dose in the total organ
Format: ADME, organism-based
Conditions: in vivo, 0.5 h
How it was run: as §2

With `COc1cc(CC(C)N(C)Cc2ccccc2)c(OC)cc1I` (stereo not given) as the compound, how does the Dose read?
The Dose was 1.3%.

Organism: Rattus norvegicus
Assay: The distribution of the 131 I-labeled compound at 30 min was evaluated in rat heart as Percent of injected dose in the total organ
Format: ADME, organism-based
Conditions: in vivo, 0.5 h
How it was run: as §2

For `COc1cc(CC(C)N(C)Cc2ccccc2)c(OC)cc1I` (stereo not given), which Dose is on record?
Its Dose is 0.21%.

Organism: Rattus norvegicus
Assay: The distribution of the 131 I-labeled compound at 5 min was evaluated in rat blood as Percent of injected dose per gram in the organ
Format: ADME, organism-based
Conditions: in vivo
How it was run: as §2

`COc1cc(CC(C)N(C)Cc2ccccc2)c(OC)cc1I` (stereo not given) was tested. Which Dose did it give?
The Dose was 0.12%.

Organism: Rattus norvegicus
Assay: The distribution of the 131 I-labeled compound at 30 min was evaluated in rat blood as Percent of injected dose per gram in the organ
Format: ADME, organism-based
Conditions: in vivo, 0.5 h
How it was run: as §2

`COc1cc(CC(C)N(C)Cc2ccccc2)c(OC)cc1I` (stereo not given) was tested. Which Dose did it give?
Its Dose is 0.09%.

Organism: Rattus norvegicus
Assay: The distribution of the 131 I-labeled compound at 5 min was evaluated in rat brain as Percent of injected dose per gram in the organ
Format: ADME, organism-based
Conditions: in vivo
How it was run: as §2

With `COc1cc(CC(C)N(C)Cc2ccccc2)c(OC)cc1I` (stereo not given) as the compound, how does the Dose read?
The Dose was 0.15%.

Organism: Rattus norvegicus
Assay: Ratio of distribution of the [131I]-labeled compound at 30 min in rat lung over uptake in blood
Format: ADME, organism-based
Conditions: other tissue, 0.5 h
How it was run: as §1

Which Ratio does the source give for `COc1cc(CC(C)N(C)Cc2ccccc2)c(OC)cc1I` (stereo not given) here?
The Ratio was 7.8.

Organism: Rattus norvegicus
Assay: The distribution of the 131 I-labeled compound at 30 min was evaluated in rat heart as Percent of injected dose per gram in the organ
Format: ADME, organism-based
Conditions: in vivo, 0.5 h
How it was run: as §2

For `COc1cc(CC(C)N(C)Cc2ccccc2)c(OC)cc1I` (stereo not given), which Dose is on record?
The Dose was 0.19%.

Organism: Rattus norvegicus
Assay: The distribution of the 131 I-labeled compound at 5 min was evaluated in rat liver as Percent of injected dose per gram in the organ
Format: ADME, organism-based
Conditions: in vivo
How it was run: as §2

How did the Dose turn out when `COc1cc(CC(C)N(C)Cc2ccccc2)c(OC)cc1I` (stereo not given) was run?
Its Dose is 0.8%.

Organism: Rattus norvegicus
Assay: Ratio of distribution of the [131I]-labeled compound at 5 min in rat brain over uptake in blood
Format: ADME, organism-based
Conditions: not given
How it was run: as §1

`COc1cc(CC(C)N(C)Cc2ccccc2)c(OC)cc1I` (stereo not given) was tested. Which Ratio did it give?
Its Ratio is 1.3.

Organism: Rattus norvegicus
Assay: Ratio of distribution of the [131I]-labeled compound at 30 min in rat liver over uptake in blood
Format: ADME, organism-based
Conditions: other tissue, 0.5 h
How it was run: as §1

How did the Ratio turn out when `COc1cc(CC(C)N(C)Cc2ccccc2)c(OC)cc1I` (stereo not given) was run?
Its Ratio is 6.9.

Organism: Rattus norvegicus
Assay: Ratio of distribution of the [131I]-labeled compound at 5 min in rat heart over uptake in blood
Format: ADME, organism-based
Conditions: other tissue
How it was run: as §1

`COc1cc(CC(C)N(C)Cc2ccccc2)c(OC)cc1I` (stereo not given) was tested. Which Ratio did it give?
The Ratio was 9.2.

Organism: Rattus norvegicus
Assay: The distribution of the 131 I-labeled compound at 30 min was evaluated in rat brain as Percent of injected dose per gram in the organ
Format: ADME, organism-based
Conditions: in vivo, 0.5 h
How it was run: as §2

How did the Dose turn out when `COc1cc(CC(C)N(C)Cc2ccccc2)c(OC)cc1I` (stereo not given) was run?
The Dose was 0.05%.

Organism: Rattus norvegicus
Assay: The distribution of the 131 I-labeled compound at 5 min was evaluated in rat kidney as Percent of injected dose in the total organ
Format: ADME, organism-based
Conditions: in vivo
How it was run: as §2

Which Dose does the source give for `COc1cc(CC(C)N(C)Cc2ccccc2)c(OC)cc1I` (stereo not given) here?
Its Dose is 1.8%.

Organism: Rattus norvegicus
Assay: The distribution of the 131 I-labeled compound at 30 min was evaluated in rat liver as Percent of injected dose per gram in the organ
Format: ADME, organism-based
Conditions: in vivo, 0.5 h
How it was run: as §2

With `COc1cc(CC(C)N(C)Cc2ccccc2)c(OC)cc1I` (stereo not given) as the compound, how does the Dose read?
The Dose was 0.62%.

Organism: Rattus norvegicus
Assay: The distribution of the 131 I-labeled compound at 5 min was evaluated in rat brain as Percent of injected dose in the total organ
Format: ADME, organism-based
Conditions: in vivo
How it was run: as §2

Which Dose does the source give for `COc1cc(CC(C)N(C)Cc2ccccc2)c(OC)cc1I` (stereo not given) here?
Its Dose is 0.29%.

Organism: Rattus norvegicus
Assay: The distribution of the 131 I-labeled compound at 5 min was evaluated in rat heart as Percent of injected dose in the total organ
Format: ADME, organism-based
Conditions: in vivo
How it was run: as §2

For `COc1cc(CC(C)N(C)Cc2ccccc2)c(OC)cc1I` (stereo not given), which Dose is on record?
The Dose was 1.2%.

Organism: Rattus norvegicus
Assay: The distribution of the 131 I-labeled compound at 5 min was evaluated in rat kidney as Percent of injected dose per gram in the organ
Format: ADME, organism-based
Conditions: in vivo
How it was run: as §2

With `COc1cc(CC(C)N(C)Cc2ccccc2)c(OC)cc1I` (stereo not given) as the compound, how does the Dose read?
Its Dose is 0.63%.

Organism: Rattus norvegicus
Assay: The distribution of the 131 I-labeled compound at 5 min was evaluated in rat lung as Percent of injected dose per gram in the organ
Format: ADME, organism-based
Conditions: in vivo
How it was run: as §2

With `COc1cc(CC(C)N(C)Cc2ccccc2)c(OC)cc1I` (stereo not given) as the compound, how does the Dose read?
Its Dose is 0.75%.

Organism: Rattus norvegicus
Assay: The distribution of the 131 I-labeled compound at 30 min was evaluated in rat brain as Percent of injected dose in the total organ
Format: ADME, organism-based
Conditions: in vivo, 0.5 h
How it was run: as §2

With `COc1cc(CC(C)N(C)Cc2ccccc2)c(OC)cc1I` (stereo not given) as the compound, how does the Dose read?
Its Dose is 0.1%.
